How the values were obtained:
[1] = target: T1, Amine oxidase [flavin-containing] A (Homo sapiens, UniProt P21397); experiment: Inhibition of human recombinant MAO-A expressed in baculovirus infected BTI-TN-5B1-4 insect cells using tyramine as substrate preincubated for 1 hr followed by substrate addition and measured after 30 mins by resazurin dye-based fluorescence assay
T1 sequence (P21397 whole entry): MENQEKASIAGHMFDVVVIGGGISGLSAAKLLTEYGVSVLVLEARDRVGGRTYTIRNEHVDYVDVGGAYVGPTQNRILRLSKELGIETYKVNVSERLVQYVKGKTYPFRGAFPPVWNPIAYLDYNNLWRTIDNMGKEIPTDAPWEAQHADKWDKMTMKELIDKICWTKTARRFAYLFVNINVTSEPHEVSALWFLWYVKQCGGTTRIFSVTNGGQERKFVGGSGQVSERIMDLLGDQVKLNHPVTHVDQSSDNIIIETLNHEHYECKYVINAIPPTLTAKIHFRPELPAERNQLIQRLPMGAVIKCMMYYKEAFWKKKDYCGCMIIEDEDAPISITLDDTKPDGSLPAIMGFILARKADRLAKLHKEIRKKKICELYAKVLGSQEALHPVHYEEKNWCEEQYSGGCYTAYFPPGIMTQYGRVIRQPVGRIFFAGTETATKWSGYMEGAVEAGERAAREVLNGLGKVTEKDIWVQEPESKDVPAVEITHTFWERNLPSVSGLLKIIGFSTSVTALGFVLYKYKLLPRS

[2] = target: T2, Amine oxidase [flavin-containing] B (Homo sapiens, UniProt P27338); experiment: Inhibition of human recombinant MAO-B expressed in baculovirus infected BTI-TN-5B1-4 insect cells using benzylamine as substrate preincubated for 1 hr followed by substrate addition and measured after 30 mins by resazurin dye-based fluorescence assay; assay type: cell-based
T2 sequence (P27338 whole entry): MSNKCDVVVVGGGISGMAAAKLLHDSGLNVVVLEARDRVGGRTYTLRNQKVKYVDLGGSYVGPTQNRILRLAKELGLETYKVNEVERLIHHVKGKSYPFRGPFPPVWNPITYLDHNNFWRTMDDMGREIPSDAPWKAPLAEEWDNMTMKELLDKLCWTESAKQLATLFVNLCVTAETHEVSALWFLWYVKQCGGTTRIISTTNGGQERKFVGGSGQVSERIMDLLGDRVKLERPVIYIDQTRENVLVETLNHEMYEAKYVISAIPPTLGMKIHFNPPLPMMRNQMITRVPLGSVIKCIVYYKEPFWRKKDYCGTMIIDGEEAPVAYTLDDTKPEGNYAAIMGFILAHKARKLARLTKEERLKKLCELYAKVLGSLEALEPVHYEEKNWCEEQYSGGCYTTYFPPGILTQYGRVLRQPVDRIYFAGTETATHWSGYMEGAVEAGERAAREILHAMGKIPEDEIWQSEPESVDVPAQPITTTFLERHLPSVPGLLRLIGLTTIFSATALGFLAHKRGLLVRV

P-gp (MDR1) = experiment: Efflux ratio of apparent permeability in MDCK2-MDR1 cells at 10 uM after 1 hr in absence of P-gp inhibitor verapamil by UPLC-MS/MS analysis; assay type: ADME, cell-based, Canis lupus familiaris; details: dog, MDCK-MDR1
How it was run: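 MDCK-WT (MEM-α/10% FBS) or MDCK-MDR1 II (DMEM/10% FBS) cells were grown 3 days on 12-well transwells. Integrity was checked by TEER and 100 μM Lucifer yellow. Cells were washed in HBSS/10 mM HEPES. Compound at 10 μM was added apically or basally, in triplicate, ±100 μM verapamil. Receiver sampled at 1 h by UPLC-MS/MS. Efflux ratio = Papp B→A / Papp A→B.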

[3] = Efflux ratio of apparent permeability in MDCK-WT cells at 10 uM after 1 hr in absence of P-gp inhibitor verapamil by UPLC-MS/MS analysis; details: dog
[4] = Metabolic stability in human plasma assessed as parent compound remaining at 5 uM after 4 hrs by UPLC-MS/MS analysis; assay type: ADME, cell-free; details: read-out: Stability
How it was run: (§1)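 Compound at 5 μM was incubated in mouse or human plasma at 37 °C with shaking. Sampled at 0, 5, 15, 30, 60, 120 and 240 min and stopped with ice-cold acetonitrile/0.1% formic acid containing internal standard. Supernatants analysed by UPLC-MS/MS for parent remaining. Run in triplicate.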

[5] = Metabolic stability in mouse plasma assessed as parent compound remaining at 5 uM after 4 hrs by UPLC-MS/MS analysis; assay type: ADME, cell-free; details: read-out: Stability; how it was run: as §1
[6] = Metabolic stability in mouse liver microsomes assessed as parent compound remaining at 1 uM after 60 mins in presence of NADPH by UPLC-MS/MS analysis; assay type: ADME, microsome; details: read-out: Stability
How it was run: (§2)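 Compound at 1 μM with 0.5 mg/mL mouse or human liver microsomes in 100 mM potassium phosphate pH 7.4, 3.3 mM MgCl2, 1 mM NADPH, at 37 °C. Started with NADPH; minus-NADPH control run. Stopped at 0, 5, 15, 30, 45 and 60 min with acetonitrile/formic acid plus internal standard. Parent remaining by UPLC-MS/MS, in triplicate.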

[7] = Metabolic stability in human liver microsomes assessed as parent compound remaining at 1 uM after 60 mins by UPLC-MS/MS analysis; assay type: ADME, microsome; details: liver microsomes, read-out: Stability; how it was run: as §2
[8] = Metabolic stability in cryopreserved mouse hepatocytes assessed as parent compound remaining at 1 uM after 60 mins by UPLC-MS/MS analysis; assay type: ADME, cell-based, Hepatocyte; details: read-out: Stability
Mus musculus [9] = experiment: Acute toxicity in C57BL/6 mouse assessed as abnormal clinical signs at […], sc administered as single dose measured after 24 hrs post-injection; assay type: organism-based; details: in vivo
[10] = Tmax in C57BL/6 mouse plasma at 20 mg/kg, iv administered as single dose measured 24 hrs by UPLC-MS/MS analysis; assay type: ADME, organism-based
How it was run: (§3)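 Plasma cleaned by protein precipitation with phospholipid removal, then UPLC-MS/MS in MRM mode. Tmax obtained by noncompartmental analysis.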

[11] = Cmax in C57BL/6 mouse plasma at 20 mg/kg, iv administered as single dose measured 24 hrs by UPLC-MS/MS analysis; assay type: ADME, organism-based; parameters: dose 20 mg/kg, route intravenous
How it was run: (§4)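 21 animals dosed at 0 min, 3 sacrificed at each of 0, 5, 15, 30 min, 1, 4 and 24 h. Plasma was extracted by protein precipitation with phospholipid removal. Brain was weighed, bead-homogenised in 50 mM ammonium formate and extracted in acidified organic solvent. Quantified by UPLC-MS/MS (MRM). Brain ng/g taken as ng/mL. Parameters came from noncompartmental analysis. Kp = AUClast brain/plasma.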

[12] = AUClast in C57BL/6 mouse plasma at 20 mg/kg, iv administered as single dose measured 24 hrs by UPLC-MS/MS analysis; assay type: ADME, organism-based; parameters: dose 20 mg/kg, route intravenous, time 0 - last; how it was run: as §4
[13] = Apparent half-life of the terminal disposition phase in C57BL/6 mouse plasma at 20 mg/kg, iv administered as single dose measured 24 hrs by UPLC-MS/MS analysis; assay type: ADME, organism-based; details: read-out: t1/2 lambda z (converted); how it was run: as §4
[14] = Tmax in C57BL/6 mouse brain at 20 mg/kg, iv administered as single dose measured 24 hrs by UPLC-MS/MS analysis; assay type: ADME, organism-based; how it was run: as §4
[15] = Cmax in C57BL/6 mouse brain at 20 mg/kg, iv administered as single dose measured 24 hrs by UPLC-MS/MS analysis; assay type: ADME, organism-based; parameters: dose 20 mg/kg, route intravenous; how it was run: as §4
[16] = AUClast in C57BL/6 mouse brain at 20 mg/kg, iv administered as single dose measured 24 hrs by UPLC-MS/MS analysis; assay type: ADME, organism-based; parameters: dose 20 mg/kg, time 0 - last, route intravenous; how it was run: as §4
[17] = Ratio of AUClast in brain to plasma in C57BL/6 mouse at 20 mg/kg, iv administered as single dose measured 24 hrs by UPLC-MS/MS analysis; assay type: ADME, organism-based; how it was run: as §4
Mus musculus [18] = experiment: Acute toxicity in C57BL/6 mouse assessed as abnormal clinical signs at […], iv administered as single dose measured after 24 hrs post-injection; assay type: organism-based; details: in vivo
Mus musculus [19] = experiment: Acute toxicity in C57BL/6 mouse assessed as abnormal clinical signs at […], po administered as single dose measured after 24 hrs post-injection; assay type: organism-based; details: in vivo
[20] = Tmax in C57BL/6 mouse plasma at 22 mg/kg, iv administered as single dose measured 24 hrs by UPLC-MS/MS analysis; assay type: ADME, organism-based; how it was run: as §3
[21] = Cmax in C57BL/6 mouse plasma at 22 mg/kg, iv administered as single dose measured 24 hrs by UPLC-MS/MS analysis; assay type: ADME, organism-based; parameters: dose 22 mg/kg, route intravenous; how it was run: as §4
[22] = AUClast in C57BL/6 mouse plasma at 22 mg/kg, iv administered as single dose measured 24 hrs by UPLC-MS/MS analysis; assay type: ADME, organism-based; parameters: dose 22 mg/kg, time 0 - last, route intravenous; how it was run: as §4
[23] = Apparent half-life of the terminal disposition phase in C57BL/6 mouse plasma at 22 mg/kg, iv administered as single dose measured 24 hrs by UPLC-MS/MS analysis; assay type: ADME, organism-based; details: read-out: t1/2 lambda z (converted); how it was run: as §4
[24] = Tmax in C57BL/6 mouse brain at 22 mg/kg, iv administered as single dose measured 24 hrs by UPLC-MS/MS analysis; assay type: ADME, organism-based
How it was run: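 Brains weighed, portion bead-homogenised in 50 mM ammonium formate, extracted in acidified organic solvent, quantified by UPLC-MS/MS. ng/g taken as ng/mL. Tmax from noncompartmental analysis.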

[25] = Cmax in C57BL/6 mouse brain at 22 mg/kg, iv administered as single dose measured 24 hrs by UPLC-MS/MS analysis; assay type: ADME, organism-based; parameters: dose 22 mg/kg, route intravenous; how it was run: as §4
[26] = AUClast in C57BL/6 mouse brain at 22 mg/kg, iv administered as single dose measured 24 hrs by UPLC-MS/MS analysis; assay type: ADME, organism-based; parameters: dose 22 mg/kg, route intravenous, time 0 - last; how it was run: as §4
[27] = Ratio of AUClast in brain to plasma in C57BL/6 mouse at 22 mg/kg, iv administered as single dose measured 24 hrs by UPLC-MS/MS analysis; assay type: ADME, organism-based; how it was run: as §4

## C[C@H](Cc1ccc(OCc2cc(F)cc(F)c2)cc1)N(C)CC(=O)O
[1]
  IC50: > 50 µM
[2]
  IC50: 0.911 µM

## C#CCN(C)[C@H](C)Cc1ccc(OCc2ccccc2)cc1
[1]
  IC50: 0.161 µM
[2]
  IC50: 0.005 µM

## COC(=O)[C@H](Cc1ccc(OCc2cccc(Cl)c2)cc1)N(C)CC(=O)O
[1]
  IC50: > 50 µM
[2]
  IC50: 1.26 µM

## O=C(O)COCCN1CCN(C(c2ccccc2)c2ccc(Cl)cc2)CC1 (configuration not stated) [CETIRIZINE]
P-gp (MDR1)
  efflux ratio at 1 h, 10 µM: 4.12
[3]
  efflux ratio at 1 h, 10 µM: 3

## CN(CC(=O)O)[C@H](COCc1ccccc1)Cc1ccc(OCc2ccccc2)cc1
[1]
  IC50: > 50 µM
[2]
  IC50: 8 µM

## C[C@H](Cc1ccc(OCc2ccccn2)cc1)N(C)CC(=O)O
[1]
  IC50: > 50 µM

## C[C@H](Cc1ccc(OCc2ccc3ccccc3c2)cc1)N(C)CC(=O)O
[2]
  IC50: 14.2 µM

## COC(=O)c1ccc(COc2ccc(C[C@@H](C)N(C)CC(=O)O)cc2)cc1
[1]
  IC50: > 50 µM

## C[C@H](Cc1ccc(OCc2cccc(Cl)c2)cc1)N(C)CC(=O)O
[1]
  IC50: > 50 µM
[2]
  IC50: 0.264 µM
P-gp (MDR1)
  efflux ratio at 1 h, 10 µM: 1.75
[4]
  remaining at 4 h, 5 µM: ≥ 75%
[5]
  remaining at 4 h, 5 µM: ≥ 75%
[6]
  remaining at 1 h, 1 µM: 87.3%
[7]
  remaining at 1 h, 1 µM: ≥ 90%
[8]
  remaining at 1 h, 1 µM: ≥ 90%
Mus musculus [9]
  Activity: Non-Toxic
[10]
  Tmax: 5 min
[11]
  Cmax: 16600 ng/mL
[12]
  AUC(0-t) at 24 h: 112000 ng·h/mL
[13]
  half-life: 4.51 h
[14]
  Tmax: 1 h
[15]
  Cmax: 648 ng/mL
[16]
  AUC(0-t) at 24 h: 2280 ng·h/mL
[17]
  Kp at 24 h: 0.02
Mus musculus [18]
  Activity: Non-Toxic
Mus musculus [19]
  Activity: Non-Toxic
[3]
  efflux ratio at 1 h, 10 µM: 1.23

## C[C@H](Cc1ccc(OCc2ccc(C#N)cc2)cc1)N(C)CC(=O)O
[1]
  IC50: > 50 µM
[2]
  IC50: 3.75 µM

## C[C@H](Cc1ccc(OCc2ccccc2C#N)cc1)N(C)CC(=O)O
[1]
  IC50: > 50 µM
[2]
  IC50: 14.1 µM

## C[C@H](Cc1ccc(OCc2ccc(Cl)c(Cl)c2)cc1)N(C)CC(=O)O
[1]
  IC50: 41.4 µM
[2]
  IC50: 0.218 µM
P-gp (MDR1)
  efflux ratio at 1 h, 10 µM: 3.07
[4]
  remaining at 4 h, 5 µM: ≥ 75%
[5]
  remaining at 4 h, 5 µM: ≥ 75%
[6]
  remaining at 1 h, 1 µM: 89.5%
[7]
  remaining at 1 h, 1 µM: ≥ 90%
[8]
  remaining at 1 h, 1 µM: ≥ 90%
Mus musculus [9]
  Activity: Non-Toxic
[20]
  Tmax: 5 min
[21]
  Cmax: 16200 ng/mL
[22]
  AUC(0-t) at 24 h: 82000 ng·h/mL
[23]
  half-life: 3.97 h
[24]
  Tmax: 4 h
[25]
  Cmax: 455 ng/mL
[26]
  AUC(0-t) at 24 h: 7450 ng·h/mL
[27]
  Kp at 24 h: 0.09
Mus musculus [18]
  Activity: Non-Toxic
Mus musculus [19]
  Activity: Non-Toxic
[3]
  efflux ratio at 1 h, 10 µM: 1.45

— ChEMBL document CHEMBL4229446, “Development of Novel Monoamine Oxidase-B (MAO-B) Inhibitors with Reduced Blood-Brain Barrier Permeability for the Potential Management of Noncentral Nervous System (CNS) Diseases” (J Med Chem, 2018)
